Shown are actives, neighbours in structure and some others; about 1.5% of the full set was active somewhere.
Mot1-301 SUMO: blocks SUMOylation pathway, rescuing yeast Mot1-301 growth; S. cerevisiae Mot1-301 growth rescue, ATP luminescence, 38.5C; percent above DMSO median, 100 means doubled; growth rescue, % at 18.8 µM; hit rate 1% among 320,000;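 active = every valid replicate shows activation above 250% relative to neutral control wells; inactive = the rest, any valid replicate at or below 250%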;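 note: OY570 slx delta 5 strain wells were the positive control but not used for scaling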
Cneo AK release: Cryptococcus neoformans lysis via adenylate kinase release; AID 651654; hit rate 0.2% among 360,000; C. neoformans lysis, adenylate kinase release luminescence, 4 h; normalised: neutral wells 0, clomiphene wells 100; lysis activity, % at 15 µM;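 active = mean lysis activity across replicates of at least 80%, whatever share of replicates individually reach that level; inactive = mean lysis activity below 80%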
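Test system: log-phase Cryptococcus neoformans yeast cells. Input: 5 × 10^6 yeast cells/mL. Medium: fresh YPD growth medium. Doses: single dose. Incubation: static 4 h at 37 °C with compound, 1 h detection. Measured by: luminescent adenylate kinase detection reagent. Read-out: signal increase indicating cell lysis. Benchmarks: Clomiphene.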
C2C12 statin: suppression of simvastatin myotoxicity. C2C12 myotubes + simvastatin, ATP luminescence, 48 h; scaled: DMSO 0, geranylgeraniol control 100. rescue of ATP level, % at 7.49 µM. hit rate 0.78% among 330,000;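 active = mean ATP rescue above about 67%, or every replicate alone reaching that limit, limit read from the data, passing the limit was not always enough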;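 note: myotubes were challenged with 10 µM simvastatin during compound exposure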
An asterisk follows results filed as active; · = not tested or not shown; + = active, no number.

SMILES	Mot1-301 SUMO	Cneo AK release	C2C12 statin
O=C(Nc1ccccc1C(=O)OCC(=O)N1CCc2ccccc2C1)c1ccco1	356*	-2	-14
Cc1noc(C)c1NC(=O)Nc1ccc2c(c1)C(=O)N([C@H](C)CO)C[C@@H](C)[C@H](CN(C)C(=O)Nc1ccc(F)cc1)OCCCC[C@@H](C)O2	·	99*	2
CN1C(=O)C2(C(C#N)=C(N)N(c3cc(Cl)cc(Cl)c3)C3=C2C(=O)CCC3)c2ccccc21 (centres undefined)	65	0	·
CCOC(=O)CN1NC2(CCC(C)CC2)NC1=S (centres undefined)	366	·	·
COC(=O)[C@@]12CCCN1[C@H](c1ccc(-c3cccc(Cl)c3)c(OC)c1)[C@H]1C(=O)N(C)C(=O)[C@H]12	178	0	-20
C[C@H]1CN([C@@H](C)CO)C(=O)c2cc(NS(=O)(=O)c3ccc(F)cc3)ccc2O[C@@H]1CN(C)S(=O)(=O)c1cccs1	·	9	81*
COc1ccc(N2C(=O)CC(C#N)=C2N)cc1	3	·	·
COc1ccc2c(Cl)c(-c3nnc(SCC(N)=O)n3C)sc2c1	-6	3	14
Cc1nc2cc(C(=O)NCCN3CCOCC3)ccc2n1-c1ccc(F)cc1F	-10	-13	98*
O=C(Cc1cccs1)Nc1nc(-c2ccccc2)cs1	·	1	-8
CC1(C)CC(=O)C=C(Nc2cccc(F)c2)C1	-9	-1	5
C=CCn1c(COc2cccc(C)c2)nnc1SCC(=O)c1c(N)n(C)c(=O)n(C)c1=O	·	·	-1
CC(C)(C)NC(=O)C(c1ccc(F)cc1)N(CCc1ccccc1)C(=O)c1ccn[nH]1 (centres undefined)	15	·	12
Cn1c(=O)[nH]c(=O)c2c1nc(CN1CCN(c3cccc(Cl)c3)CC1)n2CCc1ccccc1	-7	-1	92*
Cc1ccc(S(=O)(=O)N[C@@H]2C=C[C@H](CC(=O)N3CCC(Cc4ccccc4)CC3)O[C@@H]2CO)cc1	·	76	26
N#C/C(=N\Nc1cccc2ccccc12)c1nnc2n1CCCCC2	+	·	·
Cc1noc(C)c1S(=O)(=O)Nc1cccc2c1O[C@H](CN(C)Cc1ccc(C(=O)Nc3ccccc3N)cc1)[C@H](C)CN([C@@H](C)CO)C2=O	·	1	36
O=C(C1CC1)N1CC[C@@H]2[C@@H](CO)Nc3ccc(Br)cc3[C@@H]21	·	-1	14
CC(=O)N[C@H]1C=C[C@H](CC(=O)NCc2ccc(Cl)cc2)O[C@H]1CO	·	2	-6
Cc1ccc(S(=O)(=O)N[C@@H]2CC[C@@H](CC(=O)NC3CCCCC3)O[C@H]2CO)cc1	·	-3	-2
CCC(C)(C)n1nnnc1C(c1ccc2ncccc2c1)N1CCCC(C)C1 (centres undefined)	342*	-1	-1
Cc1ccc(S(=O)(=O)Nc2ccc3c(c2)C(=O)N([C@H](C)CO)C[C@H](C)[C@H](CN(C)C)OCCCC[C@H](C)O3)cc1	·	3	22
CCCNC(=O)[C@@H]1[C@@H](CO)[C@@H]2Cn3c(ccc(-c4ccncc4)c3=O)[C@H]1N2Cc1ccccc1F	·	-2	-20
NC(=O)CCc1c[nH]c2ccccc12	4	1	109*
CC(C)COC(=O)N(C)C[C@H]1OCc2ccccc2-c2c(n(C)c3ccccc23)C(=O)N([C@@H](C)CO)C[C@@H]1C	·	1	·
SMILES	Mot1-301 SUMO	Cneo AK release	C2C12 statin
CC1CCN(CC(O)COc2ccc(OCC(O)CN3CCC(C)CC3)cc2)CC1 (centres undefined)	15	-9	-5
O=C(N[C@H]1CC[C@@H](CCn2cc(-c3ccccc3)nn2)O[C@@H]1CO)c1cnccn1	·	93*	-4
CC1(C)N=C(N)N=C(N)N1c1ccc(F)cc1F	6	3	104*
NC(=O)NC(=O)CSc1nc(-c2ccccc2)c(-c2ccccc2)n1CC1CCCO1 (centres undefined)	·	1	139*
CN1CCCC(OC(=O)c2cc(Cl)ccc2Cl)C1 (centres undefined)	6	1	-6
Cn1c(SCc2nc(-c3ccc(Cl)cc3)no2)nnc1-c1cccs1	-28	0	84*
C[C@H]1CN([C@@H](C)CO)S(=O)(=O)c2ccc(C#Cc3ccccn3)cc2O[C@@H]1CN(C)Cc1ccc(F)cc1	·	-3	-35
O=C(Cn1c(=O)c2sccc2n(Cc2ccc([N+](=O)[O-])cc2)c1=O)NCCc1ccccc1	2	·	·
CN1CCN(C(=O)C2=C[C@@H](c3ccc4c(c3)OCO4)C[C@@H](OCCCCO)O2)CC1	·	-5	·
C[C@H](CO)N1C[C@H](C)[C@@H](CN(C)C(=O)C2CC2)Oc2ncc(C#CC3(O)CCCC3)cc2C1=O	·	·	3
COc1ccc(NC(=O)Cn2cc(C#N)c3ccccc32)cc1	-22	·	·
O=c1c2ccccc2ncn1Cc1nc2ccccc2s1	-29	-1	114*
CO[C@@H]1CN(C)C(=O)c2ccc(NC(=O)c3nc4ccccc4s3)cc2OC[C@@H](C)N(Cc2ccncc2)C[C@H]1C	·	0	-20
C[C@@H]1CN([C@H](C)CO)C(=O)c2cccc(NC(=O)c3ccncc3)c2O[C@H]1CN(C)C(=O)Nc1ccccc1	·	104*	13
C[C@H](CO)N1C[C@H](C)[C@@H](CN(C)Cc2ccc3c(c2)OCO3)OCCCC[C@H](C)Oc2ccc(NC(=O)Nc3cccc4ccccc34)cc2C1=O	·	1	-292
CC(C)C#Cc1cnc2c(c1)C(=O)N([C@@H](C)CO)C[C@@H](C)[C@@H](CN(C)C(=O)C1CCC1)O2	·	38	5
C[C@H](CO)N1C[C@H](C)[C@@H](CN(C)CC2CCCCC2)Oc2ccc(NC(=O)CCN3CCOCC3)cc2CC1=O	·	-1	0
C=CC[C@]1(C(=O)N(C)C)N=C(c2ccc(OCCCO)cc2)O[C@H]1c1ccccc1	·	-1	·
CCC(=O)N1C[C@@H](C)[C@@H](OC)CN(C)C(=O)c2ccc(NC(=O)C3CC3)cc2OC[C@H]1C	·	9	-26
COc1ccc(CNC(=O)COC(=O)c2cc(-c3ccc(Cl)s3)nc3ccccc23)cc1	276*	3	5
CO[C@H]1CN(C)C(=O)c2cc(NS(=O)(=O)c3cccc(F)c3)ccc2OC[C@H](C)NC[C@H]1C	·	-4	-8
C[C@H](CO)N1C[C@H](C)[C@H](CN(C)C(=O)Cc2ccccc2)OCCCC[C@H](C)Oc2ccc(NC(=O)C3CCCCC3)cc2C1=O	·	-4	·
CCCCCCOC(=O)Cc1c(C)nc(N)[nH]c1=O	259	4	1
COc1cc(/C=N/O)cc(Br)c1OC	-4	-1	-7
CC=Cc1ccc2n(c1=O)C[C@H]1[C@H](CO)[C@@H](C(=O)NC3CCC3)[C@@H]2N1Cc1ccccc1 (mixture of isomers)	·	0	7
COc1ccc(S(=O)(=O)N[C@H]2C=C[C@H](CC(=O)NCCc3ccncc3)O[C@@H]2CO)cc1	·	0	0
CCn1c(SCC(=O)Nc2nc(C)c(C(=O)OC)s2)nnc1C(C)C	204	0	82*

Source: PubChem BioAssay (Broad Institute)
